Assay results from ChEMBL document CHEMBL3864121, “Development of ebsulfur analogues as potent antibacterials against methicillin-resistant Staphylococcus aureus” (Bioorg Med Chem, 2016).
≈ marks a conversion by molar mass, not a printed value.

Legend:
Staphylococcus aureus [1] = test: Antibacterial activity against methicillin-resistant Staphylococcus aureus BRS3 measured after overnight incubation by broth double-dilution method; assay type: functional
Procedure, shortened: (§1)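 MIC by broth double-dilution in liquid Mueller-Hinton medium. Values are reported in µg/mL.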

Staphylococcus aureus [2] = test: Antibacterial activity against methicillin-resistant Staphylococcus aureus C7 measured after overnight incubation by broth double-dilution method; assay type: functional; procedure, shortened: as §1
Staphylococcus aureus [3] = test: Antibacterial activity against methicillin-sensitive Staphylococcus aureus ATCC 29213 measured after overnight incubation by broth double-dilution method; assay type: functional; procedure, shortened: as §1
Staphylococcus aureus [4] = test: Antibacterial activity against methicillin-resistant Staphylococcus aureus NRS4 measured after overnight incubation by broth double-dilution method; assay type: functional; procedure, shortened: as §1
Staphylococcus aureus [5] = test: Antibacterial activity against methicillin-resistant Staphylococcus aureus 2 measured after overnight incubation by broth double-dilution method; assay type: functional; procedure, shortened: as §1
Staphylococcus aureus [6] = test: Antibacterial activity against methicillin-resistant Staphylococcus aureus 1 measured after overnight incubation by broth double-dilution method; assay type: functional; procedure, shortened: as §1
Staphylococcus aureus [7] = test: Antibacterial activity against methicillin-resistant Staphylococcus aureus C2 measured after overnight incubation by broth double-dilution method; assay type: functional; procedure, shortened: as §1
Enterococcus faecalis [8] = test: Antibacterial activity against Enterococcus faecalis ATCC 29212 measured after overnight incubation by broth double-dilution method; assay type: functional
Procedure, shortened: (§2)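 MIC by broth double-dilution in Mueller-Hinton medium. Re-testing at the time-kill inoculum used 1×10^6 CFU/mL.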

Staphylococcus aureus [9] = test: Antibacterial activity against methicillin-resistant Staphylococcus aureus S14 measured after overnight incubation by broth double-dilution method; assay type: functional; procedure, shortened: as §1
Staphylococcus aureus [10] = test: Antibacterial activity against methicillin-resistant Staphylococcus aureus USA100 measured after overnight incubation by broth double-dilution method; assay type: functional; procedure, shortened: as §1
[11] = test system: Staphylococcus epidermidis; test: Antibacterial activity against Staphylococcus epidermidis ATCC 35984 measured after overnight incubation by broth double-dilution method; assay type: functional; details: RP62A; procedure, shortened: as §2
[12] = test system: Mycolicibacterium smegmatis; test: Antibacterial activity against Mycobacterium smegmatis MC2-155 measured after overnight incubation by broth double-dilution method; assay type: functional; details: str. MC2 155; procedure, shortened: as §1
Staphylococcus aureus [13] = test: Antibacterial activity against methicillin-resistant Staphylococcus aureus USA200 measured after overnight incubation by broth double-dilution method; assay type: functional; procedure, shortened: as §1
Staphylococcus aureus [14] = test: Antibacterial activity against methicillin-resistant Staphylococcus aureus G6 measured after overnight incubation by broth double-dilution method; assay type: functional; procedure, shortened: as §1
Staphylococcus aureus [15] = test: Antibacterial activity against methicillin-resistant Staphylococcus aureus ATCC 33591 measured after overnight incubation by broth double-dilution method; assay type: functional; procedure, shortened: as §1
Staphylococcus aureus [16] = test: Antibacterial activity against methicillin-resistant Staphylococcus aureus USA600 measured after overnight incubation by broth double-dilution method; assay type: functional; procedure, shortened: as §1
Staphylococcus aureus [17] = test: Antibacterial activity against methicillin-resistant Staphylococcus aureus G14 measured after overnight incubation by broth double-dilution method; assay type: functional; procedure, shortened: as §1
Staphylococcus aureus [18] = test: Antibacterial activity against methicillin-resistant Staphylococcus aureus S24 measured after overnight incubation by broth double-dilution method; assay type: functional; procedure, shortened: as §1
Staphylococcus aureus [19] = test: Antibacterial activity against methicillin-resistant Staphylococcus aureus C19 measured after overnight incubation by broth double-dilution method; assay type: functional; procedure, shortened: as §1
Staphylococcus aureus [20] = test: Antibacterial activity against methicillin-resistant Staphylococcus aureus C1 measured after overnight incubation by broth double-dilution method; assay type: functional; procedure, shortened: as §1
Staphylococcus aureus [21] = test: Antibacterial activity against methicillin-resistant Staphylococcus aureus C16 measured after overnight incubation by broth double-dilution method; assay type: functional; procedure, shortened: as §1
Staphylococcus aureus [22] = test: Antibacterial activity against methicillin-resistant Staphylococcus aureus S17 measured after overnight incubation by broth double-dilution method; assay type: functional; procedure, shortened: as §1
Staphylococcus aureus [23] = test: Antibacterial activity against methicillin-resistant Staphylococcus aureus USA300 measured after overnight incubation by broth double-dilution method; assay type: functional; procedure, shortened: as §1
Enterococcus = test: Antibacterial activity against Vancomycin-resistant Enterococcus measured after overnight incubation by broth double-dilution method; assay type: functional; procedure, shortened: as §1
Staphylococcus aureus [24] = test: Antibacterial activity against methicillin-resistant Staphylococcus aureus NRS77 measured after overnight incubation by broth double-dilution method; assay type: functional; procedure, shortened: as §1
Staphylococcus aureus [25] = test: Antibacterial activity against methicillin-resistant Staphylococcus aureus G1 measured after overnight incubation by broth double-dilution method; assay type: functional; procedure, shortened: as §1
Enterococcus faecalis [26] = test: Antibacterial activity against Enterococcus faecalis ATCC 49533 measured after overnight incubation by broth double-dilution method; assay type: functional; procedure, shortened: as §2
[27] = Solubility of compound in Muller-Hinton medium; assay type: physicochemical
Staphylococcus aureus [28] = test: Antibacterial activity against methicillin-sensitive Staphylococcus aureus ATCC 6538 measured after overnight incubation by broth double-dilution method; assay type: functional; procedure, shortened: as §1
Enterococcus faecium = test: Antibacterial activity against Enterococcus faecium BM4105-RF measured after overnight incubation by broth double-dilution method; assay type: functional; procedure, shortened: as §1
Staphylococcus aureus [29] = test: Antibacterial activity against methicillin-sensitive Staphylococcus aureus ATCC 25923 measured after overnight incubation by broth double-dilution method; assay type: functional; procedure, shortened: as §1
Staphylococcus aureus [30] = test: Antibacterial activity against methicillin-resistant Staphylococcus aureus NRS51 measured after overnight incubation by broth double-dilution method; assay type: functional; procedure, shortened: as §1
Staphylococcus aureus [31] = test: Antibacterial activity against methicillin-resistant Staphylococcus aureus S22 measured after overnight incubation by broth double-dilution method; assay type: functional; procedure, shortened: as §1
Staphylococcus aureus [32] = test: Antibacterial activity against methicillin-resistant Staphylococcus aureus G12 measured after overnight incubation by broth double-dilution method; assay type: functional; procedure, shortened: as §1
Listeria monocytogenes = test: Antibacterial activity against Listeria monocytogenes ATCC 19115 measured after overnight incubation by broth double-dilution method; assay type: functional; procedure, shortened: as §2
Staphylococcus aureus [33] = test: Antibacterial activity against methicillin-resistant Staphylococcus aureus C14 measured after overnight incubation by broth double-dilution method; assay type: functional; procedure, shortened: as §1
[34] = Cytotoxicity against HEK293 cells assessed as cell death up to 10 ug/ml measured after 24 hrs by resazurin dye-based fluorescence analysis relative to untreated control; assay type: toxicity; details: human, hek293, 24 h
[35] = test system: Staphylococcus epidermidis; test: Antibiofilm activity against Staphylococcus epidermidis ATCC 35984 assessed as reduction of biofilm at […] measured after 24 hrs by crystal violet staining based method relative to control; assay type: functional, RP62A; set-up: scale not given: the % may be the effect or the level left
Staphylococcus aureus [36] = test: Antibiofilm activity against methicillin-sensitive Staphylococcus aureus ATCC 6538 assessed as reduction of biofilm at […] measured after 24 hrs by crystal violet staining based method relative to control; assay type: functional; set-up: scale not given: the % may be the effect or the level left

SMILES	MIC (Staphylococcus aureus [1])	MIC (Staphylococcus aureus [2])	MIC (Staphylococcus aureus [3])	MIC (Staphylococcus aureus [4])	MIC (Staphylococcus aureus [5])	MIC (Staphylococcus aureus [6])	MIC (Staphylococcus aureus [7])	MIC (Enterococcus faecalis [8])	MIC (Staphylococcus aureus [9])	MIC (Staphylococcus aureus [10])	MIC [11]	MIC [12]	MIC (Staphylococcus aureus [13])	MIC (Staphylococcus aureus [14])	MIC (Staphylococcus aureus [15])	MIC (Staphylococcus aureus [16])	MIC (Staphylococcus aureus [17])	MIC (Staphylococcus aureus [18])	MIC (Staphylococcus aureus [19])	MIC (Staphylococcus aureus [20])	further results
O=c1c2ccccc2sn1-c1ccccn1	15.6 µg/mL (≈ 68.3 µM)	7.8 µg/mL (≈ 34.2 µM)	7.8 µg/mL (≈ 34.2 µM)	15.6 µg/mL (≈ 68.3 µM)	7.8 µg/mL (≈ 34.2 µM)	15.6 µg/mL (≈ 68.3 µM)	7.8 µg/mL (≈ 34.2 µM)	> 125 µg/mL	2 µg/mL (≈ 8.76 µM)	7.8 µg/mL (≈ 34.2 µM)	3.9 µg/mL (≈ 17.1 µM)	7.8 µg/mL (≈ 34.2 µM)	7.8 µg/mL (≈ 34.2 µM)	7.8 µg/mL (≈ 34.2 µM)	3.9 µg/mL (≈ 17.1 µM)	15.6 µg/mL (≈ 68.3 µM)	7.8 µg/mL (≈ 34.2 µM)	7.8 µg/mL (≈ 34.2 µM)	7.8 µg/mL (≈ 34.2 µM)	3.9 µg/mL (≈ 17.1 µM)	MIC (Staphylococcus aureus [21]): 7.8 µg/mL (≈ 34.2 µM); MIC (Staphylococcus aureus [22]): 7.8 µg/mL (≈ 34.2 µM); MIC (Staphylococcus aureus [23]): 7.8 µg/mL (≈ 34.2 µM); MIC (Enterococcus): 7.8 µg/mL (≈ 34.2 µM); MIC (Staphylococcus aureus [24]): 15.6 µg/mL (≈ 68.3 µM); MIC (Staphylococcus aureus [25]): 7.8 µg/mL (≈ 34.2 µM); MIC (Enterococcus faecalis [26]): > 125 µg/mL; solubility [27]: Soluble; MIC (Staphylococcus aureus [28]): 7.8 µg/mL (≈ 34.2 µM); MIC (Enterococcus faecium): > 125 µg/mL; MIC (Staphylococcus aureus [29]): 7.8 µg/mL (≈ 34.2 µM); MIC (Staphylococcus aureus [30]): 7.8 µg/mL (≈ 34.2 µM); MIC (Staphylococcus aureus [31]): 7.8 µg/mL (≈ 34.2 µM); MIC (Staphylococcus aureus [32]): 7.8 µg/mL (≈ 34.2 µM); MIC (Listeria monocytogenes): 7.8 µg/mL (≈ 34.2 µM); MIC (Staphylococcus aureus [33]): 7.8 µg/mL (≈ 34.2 µM)
CC(C)c1ccc(-n2sc3ccccc3c2=O)cc1	2 µg/mL (≈ 7.42 µM)	0.5 µg/mL (≈ 1.86 µM)	≤ 0.25 µg/mL	2 µg/mL (≈ 7.42 µM)	1 µg/mL (≈ 3.71 µM)	≤ 0.25 µg/mL	0.5 µg/mL (≈ 1.86 µM)	15.6 µg/mL (≈ 57.9 µM)	≤ 0.25 µg/mL	0.5 µg/mL (≈ 1.86 µM)	0.25 µg/mL (≈ 0.928 µM)	0.5 µg/mL (≈ 1.86 µM)	1 µg/mL (≈ 3.71 µM)	0.5 µg/mL (≈ 1.86 µM)	≤ 0.25 µg/mL	1 µg/mL (≈ 3.71 µM)	1 µg/mL (≈ 3.71 µM)	≤ 0.25 µg/mL	0.5 µg/mL (≈ 1.86 µM)	≤ 0.25 µg/mL	MIC (Staphylococcus aureus [21]): 1 µg/mL (≈ 3.71 µM); MIC (Staphylococcus aureus [22]): ≤ 0.25 µg/mL; MIC (Staphylococcus aureus [23]): 2 µg/mL (≈ 7.42 µM); Activity [34]: > 20%; MIC (Enterococcus): ≤ 0.25 µg/mL; MIC (Staphylococcus aureus [24]): 1 µg/mL (≈ 3.71 µM); MIC (Staphylococcus aureus [25]): ≤ 0.25 µg/mL; MIC (Enterococcus faecalis [26]): 62.5 µg/mL (≈ 232 µM); MIC (Staphylococcus aureus [28]): 2 µg/mL (≈ 7.42 µM); MIC (Enterococcus faecium): 15.6 µg/mL (≈ 57.9 µM); MIC (Staphylococcus aureus [29]): 2 µg/mL (≈ 7.42 µM); MIC (Staphylococcus aureus [30]): 0.5 µg/mL (≈ 1.86 µM); Activity [35]: 50 - 60%; MIC (Staphylococcus aureus [31]): 0.5 µg/mL (≈ 1.86 µM); MIC (Staphylococcus aureus [32]): 1 µg/mL (≈ 3.71 µM); MIC (Listeria monocytogenes): 0.5 µg/mL (≈ 1.86 µM); Activity (Staphylococcus aureus [36]): 50%; MIC (Staphylococcus aureus [33]): 1 µg/mL (≈ 3.71 µM)
